Assay results from paper PMC4792293 (RSC advances, 2015).
Where two headings read alike, the source gives them in different places.

Assays:
α-glucosidase [1] = conditions: cited from earlier work
α-glucosidase [2] = molecular target: T1, α-glucosidase (Saccharomyces cerevisiae, UniProt P53341); test: Circular dichroism; type: binding; conditions: α-glucosidase 2 μM; for β-Turns %: control 14.3; for β-Fold %: control 21.9; for Unordered %: control 26.9; for α-Helix %: control 36.3
Procedure, shortened: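 Far-UV CD spectra (190–240 nm) at 25 °C. Yeast α-glucosidase at 2 μM was co-incubated with test compound at 0–80 μM for 20 min at 37 °C in 0.1 M sodium phosphate, pH 6.8, in a 1.0 mm path-length cell. Spectra were blank-subtracted against buffer, noise-reduced and smoothed. Secondary-structure fractions were estimated with the DichroWeb server.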

[3] = molecular target: T2, α-Glucosidase (EC 3.2.1.20) from Saccharomyces cerevisiae (Saccharomyces cerevisiae, UniProt P53341); test: Kinetics of α-glucosidase inhibition; type: biochemical; conditions: Lineweaver-Burk plots, ligand 2 – 250 μM
Procedure, shortened: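 Two inhibitor concentrations within 2–250 μM were tested against p-nitrophenyl-α-D-glucopyranoside at 1–1000 μM in 50 mM phosphate, pH 6.8. Enzyme and inhibitor were pre-incubated for 30 min, at room temperature per the methods but at 37 °C per the figure legend. Substrate was then added, reacted 60 s at room temperature and read at 405 nm. Inhibition type was assigned from double-reciprocal plots.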

α-glucosidase [4] = molecular target: T1, α-glucosidase; test: Isothermal titration calorimetry; type: binding; conditions: for ITC titration peaks: ligand concentrations 1 – 4 mM; for binding constants (Ka) / ΔG / Ka / ΔH / ΔS / N [GCGs/α-glucosidase] (ligand:enzyme ratio): ITC
Procedure, shortened: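 Test compound (1–4 mM) was titrated into α-glucosidase (0.026–0.031 mM) in the cell, both in 100 mM phosphate, pH 7.0, and degassed 20 min under vacuum. Titration used 17 injections at 240 s intervals, 25 °C, with stirring at 310 rpm. Blanks were buffer into buffer and compound into buffer. Data were fit by nonlinear regression to a single-site binding model.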

[5] = molecular target: T2, α-Glucosidase (EC 3.2.1.20) from Saccharomyces cerevisiae; test: α-glucosidase inhibitory assay; type: biochemical
[6] = yeast α-glucosidase, pNPG, pH 6.9, 25 °C, mean ± S.D. from three independent experiments

T1 sequence (P53341 whole entry): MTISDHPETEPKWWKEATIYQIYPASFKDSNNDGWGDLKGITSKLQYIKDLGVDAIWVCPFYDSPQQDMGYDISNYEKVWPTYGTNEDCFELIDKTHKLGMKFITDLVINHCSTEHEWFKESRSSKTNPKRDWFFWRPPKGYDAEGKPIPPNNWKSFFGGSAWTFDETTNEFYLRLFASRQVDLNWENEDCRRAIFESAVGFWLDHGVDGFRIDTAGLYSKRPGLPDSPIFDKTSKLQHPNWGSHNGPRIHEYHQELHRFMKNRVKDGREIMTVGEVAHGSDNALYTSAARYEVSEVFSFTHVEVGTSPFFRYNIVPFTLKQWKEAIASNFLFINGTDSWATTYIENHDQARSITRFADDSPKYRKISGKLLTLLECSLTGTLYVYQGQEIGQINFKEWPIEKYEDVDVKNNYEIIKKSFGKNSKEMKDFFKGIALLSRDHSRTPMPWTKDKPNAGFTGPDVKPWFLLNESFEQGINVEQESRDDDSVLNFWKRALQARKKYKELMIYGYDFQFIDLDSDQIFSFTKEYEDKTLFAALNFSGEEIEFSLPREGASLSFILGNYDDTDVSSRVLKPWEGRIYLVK
T2 sequence (P53341 whole entry): as above

O=C(OC[C@H]1O[C@@H](OC(=O)c2cc(O)c(O)c(O)c2)[C@H](OC(=O)c2cc(O)c(O)c(O)c2)[C@@H](OC(=O)c2cc(O)c(O)c(O)c2)[C@@H]1OC(=O)c1cc(O)c(O)c(O)c1)c1cc(O)c(O)c(O)c1 [PGG, pentagalloyl glucose]
Type of inhibition (α-glucosidase [1]): noncompetitive α-glucosidase inhibitor

C[C@H]1O[C@H](O[C@H]2[C@H](O)[C@@H](O)[C@@H](O[C@H]3[C@H](O)[C@@H](O)C(O)O[C@@H]3CO)O[C@@H]2CO)[C@H](O)[C@@H](O)[C@@H]1N[C@H]1C=C(CO)[C@@H](O)[C@H](O)[C@H]1O (stereo partly shown) [acarbose]
Type of inhibition (α-glucosidase [1]; positive control): competitive inhibitor

O=C(OC[C@H]1OC[C@H](OC(=O)c2cc(O)c(O)c(O)c2)[C@@H](O)[C@@H]1O)c1cc(O)c(O)c(O)c1 [ginnalin A]
β-Turns % (α-glucosidase [2]; ligand 40 μM): 11.5%
β-Fold % (α-glucosidase [2]; ligand 40 μM): 22.7%
Unordered % (α-glucosidase [2]; ligand 40 μM): 27.8%
α-Helix % (α-glucosidase [2]; ligand 40 μM): 37.8%
β-Turns % (α-glucosidase [2]; ligand 80 μM): 15.8%
β-Fold % (α-glucosidase [2]; ligand 80 μM): 22.5%
Unordered % (α-glucosidase [2]; ligand 80 μM): 27.7%
α-Helix % (α-glucosidase [2]; ligand 80 μM): 33.5%
Type of inhibition [3]: noncompetitive
ITC titration peaks (α-glucosidase [4]): too weak to yield thermodynamic parameters
IC50 [5]: 216 ± 3.19 µM

O=C(OC[C@H]1OC[C@H](O)[C@@H](O)[C@@H]1O)c1cc(O)c(O)c(O)c1 [ginnalin B]
ITC titration peaks (α-glucosidase [4]): too weak to yield thermodynamic parameters
IC50 [5]: > 1000 µM

O=C(O[C@H]1CO[C@H](CO)[C@@H](O)[C@@H]1O)c1cc(O)c(O)c(O)c1 [ginnalin C]
ITC titration peaks (α-glucosidase [4]): too weak to yield thermodynamic parameters
IC50 [5]: > 1000 µM

O=C(OC[C@H]1OC[C@H](OC(=O)c2cc(O)c(O)c(O)c2)[C@@H](OC(=O)c2cc(O)c(O)c(O)c2)[C@@H]1OC(=O)c1cc(O)c(O)c(O)c1)c1cc(O)c(O)c(O)c1 [maplexin J]
β-Turns % (α-glucosidase [2]; ligand 20 μM): 20.4%
β-Fold % (α-glucosidase [2]; ligand 20 μM): 21.1%
Unordered % (α-glucosidase [2]; ligand 20 μM): 26.4%
α-Helix % (α-glucosidase [2]; ligand 20 μM): 31.8%
β-Turns % (α-glucosidase [2]; ligand 40 μM): 19.1%
β-Fold % (α-glucosidase [2]; ligand 40 μM): 24.4%
Unordered % (α-glucosidase [2]; ligand 40 μM): 25.3%
α-Helix % (α-glucosidase [2]; ligand 40 μM): 30.7%
Type of inhibition [3]: noncompetitive
binding constants (Ka) (α-glucosidase [4]): 42200 mol⁻¹
ΔG (α-glucosidase [4]): -6.31 kcal/mol
Ka (α-glucosidase [4]; 25 °C, phosphate buffer pH 7.0): 4.22 10^4 mol^−1
ΔG (α-glucosidase [4]; 25 °C, phosphate buffer pH 7.0): -1.51 kcal/mol
ΔH (α-glucosidase [4]; 25 °C, phosphate buffer pH 7.0): -6.016 kcal/mol
ΔS (α-glucosidase [4]; 25 °C, phosphate buffer pH 7.0): 63.31 J mol^−1 K^−1
N [GCGs/α-glucosidase] (ligand:enzyme ratio) (α-glucosidase [4]; 25 °C, phosphate buffer pH 7.0, listed as MJ): 1.01
IC50 [5, 6]: 4.27 ± 0.13 µM
potency relative to maplexins E and F ([5]; α-glucosidase inhibition): three times more potent than maplexins E and F

maplexin F
β-Turns % (α-glucosidase [2]; ligand 20 μM): 15.6%
β-Fold % (α-glucosidase [2]; ligand 20 μM): 24.7%
Unordered % (α-glucosidase [2]; ligand 20 μM): 28.4%
α-Helix % (α-glucosidase [2]; ligand 20 μM): 30.7%
β-Turns % (α-glucosidase [2]; ligand 40 μM): 16.6%
β-Fold % (α-glucosidase [2]; ligand 40 μM): 22.7%
Unordered % (α-glucosidase [2]; ligand 40 μM): 28.9%
α-Helix % (α-glucosidase [2]; ligand 40 μM): 31.2%
Type of inhibition [3]: noncompetitive
binding constants (Ka) (α-glucosidase [4]): 28500 mol⁻¹
ΔG (α-glucosidase [4]): -6.09 kcal/mol
Ka (α-glucosidase [4]; 25 °C, phosphate buffer pH 7.0): 2.85 10^4 mol^−1
ΔG (α-glucosidase [4]; 25 °C, phosphate buffer pH 7.0): -1.46 kcal/mol
ΔH (α-glucosidase [4]; 25 °C, phosphate buffer pH 7.0): -2.452 kcal/mol
ΔS (α-glucosidase [4]; 25 °C, phosphate buffer pH 7.0): 14.06 J mol^−1 K^−1
N [GCGs/α-glucosidase] (ligand:enzyme ratio) (α-glucosidase [4]; 25 °C, phosphate buffer pH 7.0, listed as MF): 1.01
IC50 [5, 6]: 13.7 ± 0.87 µM
